Laboratory results reported in ChEMBL document CHEMBL5724801, “EUbOPEN Chemogenomics Library - Multiplex” (2024).
Several values for one entry are separate records, joined by “and”; a condition that tells them apart may be missing. Identical values can stand only once.

Test system: HEK-293T
Assay: Multiplex assay against HEK293T
Type: toxicity, cell-based
Settings: human
Procedure, shortened: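 Compound was added to live cells that had been stained at seeding with Hoechst33342, BioTracker Green Microtubule Cytoskeleton Dye, MitoTracker Red and Annexin V Alexa Fluor 680, and imaging followed on a CQ1 microscope at 37°C and 5% CO2. CellPathfinder machine-learning gating divided cells into Hoechst high-intensity objects or normal cells, normal cells into healthy, pyknosed or fragmented nuclei, and pyknosed cells into mitotic or apoptotic. Tubulin, mitochondrial-mass and membrane-permeability phenotypes are per cents of healthy-nucleus cells.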

[1] = 12 h, 1 µM, compound concentration 1 uM
[2] = 12 h, 10 µM, compound concentration 10 uM
[3] = 24 h, 1 µM, compound concentration 1 uM
[4] = 24 h, 10 µM, compound concentration 10 uM
[5] = 48 h, 1 µM, compound concentration 1 uM
[6] = 48 h, 10 µM, compound concentration 10 uM

FC(F)(F)c1ccccc1-c1cc(C(F)(F)F)c2[nH]c(C3=NOC4(CCCCC4)C3)nc2c1
Population Apoptotic (%) [1]: 5.48% and 14.05% | Population Fragmented Nuclei (%) [1]: 1.23% and 6.04% | Population Hoechst High Intensity Objects (%) [1]: 0% | Population Membrane Permeable-Phenotype (%) [1]: 0% | Population Mitochondria Different-Phenotype (%) [1]: 43.68% and 36.84% | Population Mitotic Cells (%) [1]: 94.52% and 85.95% | Population Normal (%) [1]: 100% | Population Pyknosed Nuclei (%) [1]: 45.06% and 81.21% | Total Cell Count [1]: 324 and 149 | Population Apoptotic (%) [2]: 11.51% and 25.77% | Population Fragmented Nuclei (%) [2]: 0.39% and 4.42% | Population Hoechst High Intensity Objects (%) [2]: 0.78% and 0% | Population Membrane Permeable-Phenotype (%) [2]: 0% | Population Mitochondria Different-Phenotype (%) [2]: 32.17% and 18.18% | Population Mitotic Cells (%) [2]: 88.49% and 74.23% | Population Normal (%) [2]: 99.22% and 100% | Population Pyknosed Nuclei (%) [2]: 54.51% and 85.84% | Population Tubulin-Different-Phenotype (%) [2]: 40.87% and 45.45% | Total Cell Count [2]: 257 and 113 | Population Apoptotic (%) [3]: 10.89% and 15.53% | Population Fragmented Nuclei (%) [3]: 1.48% and 2.1% | Population Hoechst High Intensity Objects (%) [3]: 0% | Population Membrane Permeable-Phenotype (%) [3]: 0.93% and 5.41% | Population Mitochondria Different-Phenotype (%) [3]: 18.75% and 24.32% | Population Mitotic Cells (%) [3]: 89.11% and 84.47% | Population Normal (%) [3]: 100% | Population Tubulin-Different-Phenotype (%) [3]: 18.29% and 21.62% | Population Apoptotic (%) [4]: 37.98% and 40% | Population Fragmented Nuclei (%) [4]: 1.06% and 5.51% | Population Hoechst High Intensity Objects (%) [4]: 0.7% and 0% | Population Membrane Permeable-Phenotype (%) [4]: 0.66% and 0% | Population Mitochondria Different-Phenotype (%) [4]: 57.89% and 50% | Population Mitotic Cells (%) [4]: 62.02% and 60% | Population Normal (%) [4]: 99.3% and 100% | Population Pyknosed Nuclei (%) [4]: 45.42% and 86.61% | Population Tubulin-Different-Phenotype (%) [4]: 72.37% and 30% | Total Cell Count [4]: 286 and 127 | Population Fragmented Nuclei (%) [5]: 2% and 1.31% | Population Healthy Nuclei (%) [5]: 85.85% and 52.94% | Population Hoechst High Intensity Objects (%) [5]: 0% | Population Membrane Permeable-Phenotype (%) [5]: 4.66% and 2.47% | Population Mitochondria Different-Phenotype (%) [5]: 18.43% and 25.93% | Population Mitotic Cells (%) [5]: 94.52% and 78.57% | Population Normal (%) [5]: 100% | Population Apoptotic (%) [6]: 29.75% and 35.21% | Population Fragmented Nuclei (%) [6]: 1.37% and 5.17% | Population Healthy Nuclei (%) [6]: 74.95% and 33.62% | Population Hoechst High Intensity Objects (%) [6]: 0% | Population Membrane Permeable-Phenotype (%) [6]: 3.92% and 2.56% | Population Mitochondria Different-Phenotype (%) [6]: 79.11% and 61.54% | Population Mitotic Cells (%) [6]: 70.25% and 64.79% | Population Normal (%) [6]: 100% | Population Pyknosed Nuclei (%) [6]: 23.68% and 61.21%

CN(C)c1ccnc2sc3c(=O)n(N4CCCCCC4)cnc3c12
Population Apoptotic (%) [1]: 45% and 51% | Population Fragmented Nuclei (%) [1]: 9% and 5% | Population Healthy Nuclei (%) [1]: 76% and 82% | Population Hoechst High Intensity Objects (%) [1]: 4% and 8% | Population Membrane Permeable-Phenotype (%) [1]: 1% and 0% | Population Mitochondria Different-Phenotype (%) [1]: 50% and 67% | Population Mitotic Cells (%) [1]: 54% and 48% | Population Normal (%) [1]: 95% and 91% | Population Pyknosed Nuclei (%) [1]: 13% and 12% | Population Tubulin-Different-Phenotype (%) [1]: 43% and 25% | Total Cell Count [1]: 360 and 335 | Population Apoptotic (%) [2]: 36% and 59% | Population Fragmented Nuclei (%) [2]: 4% and 9% | Population Healthy Nuclei (%) [2]: 81% and 72% | Population Hoechst High Intensity Objects (%) [2]: 10% and 13% | Population Membrane Permeable-Phenotype (%) [2]: 0% | Population Mitochondria Different-Phenotype (%) [2]: 78% and 76% | Population Mitotic Cells (%) [2]: 63% and 40% | Population Normal (%) [2]: 89% and 86% | Population Pyknosed Nuclei (%) [2]: 14% and 17% | Population Tubulin-Different-Phenotype (%) [2]: 79% and 59% | Total Cell Count [2]: 387 and 308 | Population Apoptotic (%) [3]: 30% and 25% | Population Fragmented Nuclei (%) [3]: 10% and 7% | Population Healthy Nuclei (%) [3]: 76% and 84% | Population Hoechst High Intensity Objects (%) [3]: 4% and 5% | Population Membrane Permeable-Phenotype (%) [3]: 1% and 0% | Population Mitochondria Different-Phenotype (%) [3]: 27% and 51% | Population Mitotic Cells (%) [3]: 70% and 74% | Population Normal (%) [3]: 95% and 94% | Population Pyknosed Nuclei (%) [3]: 12% and 7% | Population Tubulin-Different-Phenotype (%) [3]: 24% and 22% | Total Cell Count [3]: 510 and 470 | Population Apoptotic (%) [4]: 42% and 66% | Population Fragmented Nuclei (%) [4]: 7% and 10% | Population Healthy Nuclei (%) [4]: 76% and 74% | Population Hoechst High Intensity Objects (%) [4]: 8% and 13% | Population Membrane Permeable-Phenotype (%) [4]: 0% | Population Mitochondria Different-Phenotype (%) [4]: 80% and 75% | Population Mitotic Cells (%) [4]: 57% and 33% | Population Normal (%) [4]: 91% and 86% | Population Pyknosed Nuclei (%) [4]: 16% and 15% | Population Tubulin-Different-Phenotype (%) [4]: 71% and 53% | Total Cell Count [4]: 428 and 359 | Population Apoptotic (%) [5]: 27% and 20% | Population Fragmented Nuclei (%) [5]: 13% and 11% | Population Healthy Nuclei (%) [5]: 78% and 82% | Population Hoechst High Intensity Objects (%) [5]: 2% and 3% | Population Membrane Permeable-Phenotype (%) [5]: 0% and 2% | Population Mitochondria Different-Phenotype (%) [5]: 23% and 31% | Population Mitotic Cells (%) [5]: 72% and 80% | Population Normal (%) [5]: 97% and 96% | Population Pyknosed Nuclei (%) [5]: 7% and 6% | Population Tubulin-Different-Phenotype (%) [5]: 14% and 15% | Total Cell Count [5]: 721 and 663 | Population Apoptotic (%) [6]: 70% and 57% | Population Fragmented Nuclei (%) [6]: 15% and 11% | Population Healthy Nuclei (%) [6]: 72% and 75% | Population Hoechst High Intensity Objects (%) [6]: 8% and 6% | Population Membrane Permeable-Phenotype (%) [6]: 0% | Population Mitochondria Different-Phenotype (%) [6]: 66% and 63% | Population Mitotic Cells (%) [6]: 29% and 42% | Population Normal (%) [6]: 91% and 93% | Population Pyknosed Nuclei (%) [6]: 12% | Population Tubulin-Different-Phenotype (%) [6]: 54% and 45% | Total Cell Count [6]: 497 and 450

C[C@H](N)COC(=O)[C@@H](CCCCN)NC(=O)Cc1c(-c2ccc3ccccc3c2)[nH]c2c1ccc1ccccc12
Population Apoptotic (%) [1]: 22% and 51% | Population Fragmented Nuclei (%) [1]: 6% and 8% | Population Healthy Nuclei (%) [1]: 82% and 74% | Population Hoechst High Intensity Objects (%) [1]: 8% | Population Membrane Permeable-Phenotype (%) [1]: 0% | Population Mitochondria Different-Phenotype (%) [1]: 37% and 65% | Population Mitotic Cells (%) [1]: 77% and 48% | Population Normal (%) [1]: 91% | Population Pyknosed Nuclei (%) [1]: 10% and 16% | Population Tubulin-Different-Phenotype (%) [1]: 27% and 30% | Total Cell Count [1]: 458 and 291 | Population Apoptotic (%) [2]: 41% and 61% | Population Fragmented Nuclei (%) [2]: 7% and 5% | Population Healthy Nuclei (%) [2]: 78% | Population Hoechst High Intensity Objects (%) [2]: 11% and 7% | Population Membrane Permeable-Phenotype (%) [2]: 0% | Population Mitochondria Different-Phenotype (%) [2]: 60% and 72% | Population Mitotic Cells (%) [2]: 58% and 38% | Population Normal (%) [2]: 88% and 93% | Population Pyknosed Nuclei (%) [2]: 14% and 16% | Population Tubulin-Different-Phenotype (%) [2]: 54% and 50% | Total Cell Count [2]: 435 and 343 | Population Apoptotic (%) [3]: 25% and 54% | Population Fragmented Nuclei (%) [3]: 9% and 7% | Population Healthy Nuclei (%) [3]: 77% and 80% | Population Hoechst High Intensity Objects (%) [3]: 4% and 7% | Population Membrane Permeable-Phenotype (%) [3]: 0% and 1% | Population Mitochondria Different-Phenotype (%) [3]: 24% and 47% | Population Mitotic Cells (%) [3]: 75% and 45% | Population Normal (%) [3]: 95% and 92% | Population Pyknosed Nuclei (%) [3]: 12% | Population Tubulin-Different-Phenotype (%) [3]: 19% and 25% | Total Cell Count [3]: 638 and 352 | Population Apoptotic (%) [4]: 41% and 48% | Population Fragmented Nuclei (%) [4]: 6% and 9% | Population Healthy Nuclei (%) [4]: 78% and 80% | Population Hoechst High Intensity Objects (%) [4]: 6% and 7% | Population Membrane Permeable-Phenotype (%) [4]: 0% | Population Mitochondria Different-Phenotype (%) [4]: 57% and 54% | Population Mitotic Cells (%) [4]: 58% and 51% | Population Normal (%) [4]: 93% and 92% | Population Pyknosed Nuclei (%) [4]: 14% and 10% | Population Tubulin-Different-Phenotype (%) [4]: 45% and 42% | Total Cell Count [4]: 539 and 439 | Population Apoptotic (%) [5]: 15% and 37% | Population Fragmented Nuclei (%) [5]: 13% and 11% | Population Healthy Nuclei (%) [5]: 78% and 79% | Population Hoechst High Intensity Objects (%) [5]: 4% | Population Membrane Permeable-Phenotype (%) [5]: 2% and 0% | Population Mitochondria Different-Phenotype (%) [5]: 16% and 29% | Population Mitotic Cells (%) [5]: 84% and 62% | Population Normal (%) [5]: 95% | Population Pyknosed Nuclei (%) [5]: 7% and 9% | Population Tubulin-Different-Phenotype (%) [5]: 13% and 17% | Total Cell Count [5]: 963 and 540 | Population Apoptotic (%) [6]: 27% and 32% | Population Fragmented Nuclei (%) [6]: 13% and 14% | Population Healthy Nuclei (%) [6]: 78% and 79% | Population Hoechst High Intensity Objects (%) [6]: 6% and 4% | Population Membrane Permeable-Phenotype (%) [6]: 0% | Population Mitochondria Different-Phenotype (%) [6]: 44% and 43% | Population Mitotic Cells (%) [6]: 72% and 67% | Population Normal (%) [6]: 93% and 95% | Population Pyknosed Nuclei (%) [6]: 7% and 6% | Population Tubulin-Different-Phenotype (%) [6]: 33% and 35% | Total Cell Count [6]: 781 and 681
